From ChEMBL document CHEMBL4177600, “Identification of novel PI3K inhibitors through a scaffold hopping strategy” (Bioorg Med Chem Lett, 2017)
Converted amounts (≈) assume the structure as drawn.

Assays:
[1] = target: Dual specificity tyrosine-phosphorylation-regulated kinase 1A (Homo sapiens) (UniProt Q13627); test: Inhibition of DYRK1A (unknown origin) at 1 uM relative to control
Method in brief: (§1)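 Kinase panel of 24 enzymes, each tested at 1 µM; percent inhibition reported as the average of two independent data points.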

[2] = target: Serine/threonine-protein kinase Chk2 (Homo sapiens) (UniProt O96017); test: Inhibition of CHK2 (unknown origin) at 1 uM relative to control; method in brief: as §1
[3] = target: Focal adhesion kinase 1 (Homo sapiens) (UniProt Q05397); test: Inhibition of human FAK at 1 uM relative to control; method in brief: as §1
[4] = target: PI3-kinase p110-delta/p85-alpha (Homo sapiens, UniProt O00329); test: Inhibition of recombinant human full-length N-terminal His6-tagged p110delta/human full-length p85alpha expressed in baculovirus infected Sf21 insect cells using PIP2 as substrate by HTRF assay; conditions: read-out: Ki(app)
[5] = target: T1, Serine/threonine-protein kinase Sgk1 (Homo sapiens) (UniProt O00141); test: Inhibition of recombinant human N-terminal GST-tagged SGK1 (M1 to L431 residues) expressed in baculovirus infected Sf9 cells at 1 uM using GSK3-derived peptide as substrate by filter binding method relative to control; method in brief: as §1
T1 sequence (whole entry): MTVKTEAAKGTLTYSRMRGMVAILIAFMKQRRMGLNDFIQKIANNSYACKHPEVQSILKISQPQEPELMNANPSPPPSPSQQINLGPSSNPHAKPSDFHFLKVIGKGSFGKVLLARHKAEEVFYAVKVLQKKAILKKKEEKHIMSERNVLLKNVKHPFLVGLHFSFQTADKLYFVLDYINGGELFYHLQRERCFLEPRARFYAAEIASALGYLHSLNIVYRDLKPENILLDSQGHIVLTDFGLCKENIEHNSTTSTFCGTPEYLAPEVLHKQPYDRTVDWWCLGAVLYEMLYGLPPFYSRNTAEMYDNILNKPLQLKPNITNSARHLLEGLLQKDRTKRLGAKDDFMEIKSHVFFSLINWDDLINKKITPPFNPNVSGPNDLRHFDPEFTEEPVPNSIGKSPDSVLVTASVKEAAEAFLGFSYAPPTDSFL

[6] = system: Serine/threonine-protein kinase B-raf (Homo sapiens), P15056 [V600E]; test: Inhibition of recombinant human N-terminal GST/HIS6-tagged BRAF V600E mutant (Q417 to H766 residues) expressed in Sf9 insect cells at 1 uM using MEK1-KM as substrate by fliter binding assay relative to control; method in brief: as §1
[7] = Kinetic solubility of the compound in phosphate buffered saline at pH 7.4 at 1 to 2 mg measured after 24 hrs by HPLC analysis; format: physicochemical; conditions: read-out: Kinetic_solubility
Method in brief: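 Solid compound (1–2 mg) in 1 mL PBS, pH 7.4, inverted in test tubes for 24 h. Samples centrifuged, supernatant analysed by HPLC with diode-array detection, with peak area compared to a standard of known concentration. LC-MS/MS used when UV signal was too low or the chromophore poor. Reported in µM.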

[8] = target: Phosphatidylinositol 4,5-bisphosphate 3-kinase catalytic subunit gamma isoform (Homo sapiens, UniProt P48736); test: Inhibition of recombinant full-length human N-terminal His6-tagged p110gamma expressed in baculovirus infected Sf21 insect cells using PIP2 as substrate by HTRF assay; conditions: read-out: Ki(app)
[9] = target: Insulin receptor (Homo sapiens) (UniProt P06213); test: Inhibition of recombinant human N-terminal GST-tagged INSR (G989 to S1382 residues) expressed in baculovirus infected Sf9 cells at 1 uM using Poly(Ala,Glu,Lys,Tyr)6:2:5:1 as substrate by filter binding method relative to control; method in brief: as §1
CYP2C9 = CYP2C9 (Homo sapiens, UniProt P11712); test: Inhibition of CYP2C9 (unknown origin) at 10 uM relative to control; format: ADME
Method in brief: (§2)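 CYP1A2, 2C9, 2C19, 2D6 and 3A4 inhibition measured at 10 µM test compound in duplicate; percent inhibition reported.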

[10] = target: Vascular endothelial growth factor receptor 2 (Homo sapiens) (UniProt P35968); test: Inhibition of recombinant human N-terminal GST-tagged VEGFR2 (D807 to V1356 residues) expressed in Sf9 insect cells at 1 uM using Poly(Glu:Tyr)4:1 as substrate by filter binding method relative to control; method in brief: as §1
[11] = target: Dual specificity mitogen-activated protein kinase kinase 1 (Homo sapiens) (UniProt Q02750); test: Inhibition of wild-type human MEK1 (M1 to V393 residues) expressed in Sf9 insect cells at 1 uM using ERK2-K54R as substrate by filter binding method relative to control
Method in brief: (§3)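 Single-point screen at 1 µM in a 24-kinase panel run externally; each value is the average of two independent data points. The detailed assay conditions are given only on the provider's site.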

CYP1A2 = target: T2, CYP1A2 (Homo sapiens, UniProt P05177); test: Inhibition of CYP1A2 (unknown origin) at 10 uM relative to control; format: ADME; method in brief: as §2
T2 sequence (P05177 whole entry): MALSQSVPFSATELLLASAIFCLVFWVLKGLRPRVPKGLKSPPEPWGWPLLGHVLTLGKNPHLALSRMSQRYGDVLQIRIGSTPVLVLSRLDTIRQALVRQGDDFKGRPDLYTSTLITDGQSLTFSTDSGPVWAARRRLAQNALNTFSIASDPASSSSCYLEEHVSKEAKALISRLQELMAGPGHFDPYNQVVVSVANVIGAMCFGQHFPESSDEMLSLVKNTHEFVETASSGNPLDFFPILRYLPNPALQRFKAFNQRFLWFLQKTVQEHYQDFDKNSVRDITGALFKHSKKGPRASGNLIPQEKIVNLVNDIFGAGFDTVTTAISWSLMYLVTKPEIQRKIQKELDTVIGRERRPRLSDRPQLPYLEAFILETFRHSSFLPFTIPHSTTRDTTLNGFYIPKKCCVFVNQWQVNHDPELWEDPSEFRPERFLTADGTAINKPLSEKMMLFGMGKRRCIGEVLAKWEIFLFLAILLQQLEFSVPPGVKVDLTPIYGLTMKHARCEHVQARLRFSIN

PI3K p110 beta/p85 alpha = PI3K p110 beta/p85 alpha (Homo sapiens, UniProt P42338); test: Inhibition of p110beta/85alpha (unknown origin) using PIP2 as substrate by HTRF assay; format: protein-complex assay; conditions: read-out: Ki(app)
[12] = target: RAC-beta serine/threonine-protein kinase (Homo sapiens) (UniProt P31751); test: Inhibition of human AKT2 at 1 uM by filter binding assay relative to control; method in brief: as §1
[13] = target: Epidermal growth factor receptor (Homo sapiens) (UniProt P00533); test: Inhibition of recombinant human N-terminal GST/His6-tagged EGFR (H672 to A1210 residues) expressed in Sf9 insect cells at 1 uM using TRK-C-derived peptide as substrate by filter binding method relative to control; method in brief: as §1
[14] = target: Platelet-derived growth factor receptor alpha (Homo sapiens) (UniProt P16234); test: Inhibition of recombinant human N-terminal GST/His6-tagged PDGFRalpha (Q551 to L1089 residues) expressed in Sf9 insect cells at 1 uM using TRK-C-derived peptide as substrate by filter binding method relative to control; method in brief: as §3
CYP2D6 = CYP2D6 (Homo sapiens, UniProt P10635); test: Inhibition of CYP2D6 (unknown origin) at 10 uM relative to control; format: ADME; method in brief: as §2
Chain of CYP2D6 (P10635 whole entry): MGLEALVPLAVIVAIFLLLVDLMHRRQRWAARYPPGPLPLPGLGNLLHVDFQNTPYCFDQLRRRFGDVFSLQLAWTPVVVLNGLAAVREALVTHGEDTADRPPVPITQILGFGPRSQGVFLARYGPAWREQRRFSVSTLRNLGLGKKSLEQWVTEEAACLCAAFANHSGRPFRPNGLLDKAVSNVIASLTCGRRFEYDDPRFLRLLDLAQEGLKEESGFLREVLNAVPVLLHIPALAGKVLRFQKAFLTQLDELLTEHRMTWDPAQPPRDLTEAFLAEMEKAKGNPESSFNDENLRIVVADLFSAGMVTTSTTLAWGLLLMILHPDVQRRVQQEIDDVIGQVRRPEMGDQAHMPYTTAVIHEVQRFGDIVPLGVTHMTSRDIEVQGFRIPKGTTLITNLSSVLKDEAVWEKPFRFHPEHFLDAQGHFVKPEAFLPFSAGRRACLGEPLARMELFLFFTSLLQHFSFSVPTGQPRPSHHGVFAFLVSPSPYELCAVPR

Chain of Insulin receptor (Homo sapiens) (P06213 28-758 limits assumed): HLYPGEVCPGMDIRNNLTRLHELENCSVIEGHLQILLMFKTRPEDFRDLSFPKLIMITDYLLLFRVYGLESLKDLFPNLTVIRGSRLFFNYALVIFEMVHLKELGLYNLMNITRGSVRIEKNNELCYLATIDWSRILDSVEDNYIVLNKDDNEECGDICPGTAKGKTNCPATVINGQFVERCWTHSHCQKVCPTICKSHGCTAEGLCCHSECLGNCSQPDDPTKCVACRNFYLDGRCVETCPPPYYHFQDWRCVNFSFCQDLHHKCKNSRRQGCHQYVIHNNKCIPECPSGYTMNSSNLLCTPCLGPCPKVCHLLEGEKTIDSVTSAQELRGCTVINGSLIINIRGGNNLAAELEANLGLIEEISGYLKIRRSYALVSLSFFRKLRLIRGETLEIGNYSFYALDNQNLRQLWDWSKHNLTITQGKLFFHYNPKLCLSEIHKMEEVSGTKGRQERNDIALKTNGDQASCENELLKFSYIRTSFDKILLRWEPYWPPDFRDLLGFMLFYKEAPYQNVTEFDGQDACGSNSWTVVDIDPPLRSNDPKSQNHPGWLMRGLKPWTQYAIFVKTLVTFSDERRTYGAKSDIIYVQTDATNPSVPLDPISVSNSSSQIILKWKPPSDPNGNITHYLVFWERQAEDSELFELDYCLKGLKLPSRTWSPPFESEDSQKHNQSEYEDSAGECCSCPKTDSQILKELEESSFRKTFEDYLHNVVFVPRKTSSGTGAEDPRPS
Chain of Insulin receptor (Homo sapiens) (P06213 763-1382 limits assumed): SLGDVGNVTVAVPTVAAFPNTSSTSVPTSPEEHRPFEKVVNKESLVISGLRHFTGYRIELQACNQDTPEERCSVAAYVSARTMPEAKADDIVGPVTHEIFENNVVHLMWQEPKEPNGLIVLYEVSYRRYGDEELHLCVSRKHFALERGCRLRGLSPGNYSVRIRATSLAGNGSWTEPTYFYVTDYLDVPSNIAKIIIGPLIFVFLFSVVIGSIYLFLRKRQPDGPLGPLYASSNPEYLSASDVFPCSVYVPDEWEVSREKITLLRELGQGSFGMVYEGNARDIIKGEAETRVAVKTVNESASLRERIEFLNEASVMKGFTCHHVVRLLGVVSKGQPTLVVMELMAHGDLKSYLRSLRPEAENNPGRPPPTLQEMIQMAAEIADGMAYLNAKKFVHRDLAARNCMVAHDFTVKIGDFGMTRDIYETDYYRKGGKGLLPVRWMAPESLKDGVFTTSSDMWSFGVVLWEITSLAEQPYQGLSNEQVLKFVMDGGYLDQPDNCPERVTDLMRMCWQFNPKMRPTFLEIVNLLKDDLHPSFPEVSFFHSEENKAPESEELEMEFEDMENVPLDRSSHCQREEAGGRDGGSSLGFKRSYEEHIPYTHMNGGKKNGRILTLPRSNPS
Chain of PI3-kinase p110-delta/p85-alpha (P27986 whole entry, the tested form may be a part): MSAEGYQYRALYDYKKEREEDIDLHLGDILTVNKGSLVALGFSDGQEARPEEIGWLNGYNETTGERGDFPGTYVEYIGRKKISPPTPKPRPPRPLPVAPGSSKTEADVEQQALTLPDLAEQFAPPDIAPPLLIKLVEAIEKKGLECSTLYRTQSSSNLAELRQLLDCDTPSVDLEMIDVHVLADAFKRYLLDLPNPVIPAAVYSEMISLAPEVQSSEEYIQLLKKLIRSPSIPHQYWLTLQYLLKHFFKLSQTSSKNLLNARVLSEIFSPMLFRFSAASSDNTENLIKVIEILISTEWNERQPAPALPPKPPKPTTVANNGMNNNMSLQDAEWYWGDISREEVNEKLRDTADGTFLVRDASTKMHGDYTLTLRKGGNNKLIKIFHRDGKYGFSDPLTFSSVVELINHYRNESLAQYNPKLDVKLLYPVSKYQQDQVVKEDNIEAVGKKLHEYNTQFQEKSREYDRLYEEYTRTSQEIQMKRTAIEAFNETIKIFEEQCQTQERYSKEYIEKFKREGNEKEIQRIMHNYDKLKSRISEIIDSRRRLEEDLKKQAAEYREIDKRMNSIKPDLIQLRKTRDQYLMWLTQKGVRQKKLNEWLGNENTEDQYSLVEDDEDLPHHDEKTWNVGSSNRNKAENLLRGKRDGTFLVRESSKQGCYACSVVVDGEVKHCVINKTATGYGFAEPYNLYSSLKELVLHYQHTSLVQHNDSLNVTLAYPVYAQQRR
Chain of PI3-kinase p110-delta/p85-alpha (O00329 whole entry, the tested form may be a part): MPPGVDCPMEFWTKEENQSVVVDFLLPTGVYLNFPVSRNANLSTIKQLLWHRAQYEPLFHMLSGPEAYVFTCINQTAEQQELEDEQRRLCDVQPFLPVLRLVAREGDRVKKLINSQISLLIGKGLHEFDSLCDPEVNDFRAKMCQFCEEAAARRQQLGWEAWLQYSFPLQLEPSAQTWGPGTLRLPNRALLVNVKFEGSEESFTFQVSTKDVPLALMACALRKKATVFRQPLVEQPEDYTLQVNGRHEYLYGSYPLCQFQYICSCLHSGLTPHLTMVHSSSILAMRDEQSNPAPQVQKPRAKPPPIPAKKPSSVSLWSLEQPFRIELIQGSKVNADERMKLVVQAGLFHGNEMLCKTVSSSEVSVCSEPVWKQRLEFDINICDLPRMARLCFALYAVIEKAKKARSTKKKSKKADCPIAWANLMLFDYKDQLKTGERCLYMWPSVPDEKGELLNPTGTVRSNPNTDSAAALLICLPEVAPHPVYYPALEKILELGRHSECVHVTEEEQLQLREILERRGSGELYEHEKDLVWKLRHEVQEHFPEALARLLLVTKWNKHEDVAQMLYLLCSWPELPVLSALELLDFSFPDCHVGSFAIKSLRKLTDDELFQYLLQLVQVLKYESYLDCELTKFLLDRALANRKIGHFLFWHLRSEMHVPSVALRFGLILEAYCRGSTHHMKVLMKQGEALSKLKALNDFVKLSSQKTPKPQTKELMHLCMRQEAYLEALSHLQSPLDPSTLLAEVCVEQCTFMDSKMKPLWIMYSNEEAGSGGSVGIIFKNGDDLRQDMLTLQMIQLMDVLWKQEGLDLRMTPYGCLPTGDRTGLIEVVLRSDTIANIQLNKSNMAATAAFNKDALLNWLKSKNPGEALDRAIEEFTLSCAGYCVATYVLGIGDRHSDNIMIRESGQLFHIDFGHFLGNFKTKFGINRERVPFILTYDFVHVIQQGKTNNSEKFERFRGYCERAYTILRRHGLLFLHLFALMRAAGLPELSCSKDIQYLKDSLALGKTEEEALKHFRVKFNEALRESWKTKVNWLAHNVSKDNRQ
Chain of PI3K p110 beta/p85 alpha (P27986 whole entry): as the sequence (P27986 whole entry, the tested form may be a part) above
Chain of PI3K p110 beta/p85 alpha (P42338 whole entry): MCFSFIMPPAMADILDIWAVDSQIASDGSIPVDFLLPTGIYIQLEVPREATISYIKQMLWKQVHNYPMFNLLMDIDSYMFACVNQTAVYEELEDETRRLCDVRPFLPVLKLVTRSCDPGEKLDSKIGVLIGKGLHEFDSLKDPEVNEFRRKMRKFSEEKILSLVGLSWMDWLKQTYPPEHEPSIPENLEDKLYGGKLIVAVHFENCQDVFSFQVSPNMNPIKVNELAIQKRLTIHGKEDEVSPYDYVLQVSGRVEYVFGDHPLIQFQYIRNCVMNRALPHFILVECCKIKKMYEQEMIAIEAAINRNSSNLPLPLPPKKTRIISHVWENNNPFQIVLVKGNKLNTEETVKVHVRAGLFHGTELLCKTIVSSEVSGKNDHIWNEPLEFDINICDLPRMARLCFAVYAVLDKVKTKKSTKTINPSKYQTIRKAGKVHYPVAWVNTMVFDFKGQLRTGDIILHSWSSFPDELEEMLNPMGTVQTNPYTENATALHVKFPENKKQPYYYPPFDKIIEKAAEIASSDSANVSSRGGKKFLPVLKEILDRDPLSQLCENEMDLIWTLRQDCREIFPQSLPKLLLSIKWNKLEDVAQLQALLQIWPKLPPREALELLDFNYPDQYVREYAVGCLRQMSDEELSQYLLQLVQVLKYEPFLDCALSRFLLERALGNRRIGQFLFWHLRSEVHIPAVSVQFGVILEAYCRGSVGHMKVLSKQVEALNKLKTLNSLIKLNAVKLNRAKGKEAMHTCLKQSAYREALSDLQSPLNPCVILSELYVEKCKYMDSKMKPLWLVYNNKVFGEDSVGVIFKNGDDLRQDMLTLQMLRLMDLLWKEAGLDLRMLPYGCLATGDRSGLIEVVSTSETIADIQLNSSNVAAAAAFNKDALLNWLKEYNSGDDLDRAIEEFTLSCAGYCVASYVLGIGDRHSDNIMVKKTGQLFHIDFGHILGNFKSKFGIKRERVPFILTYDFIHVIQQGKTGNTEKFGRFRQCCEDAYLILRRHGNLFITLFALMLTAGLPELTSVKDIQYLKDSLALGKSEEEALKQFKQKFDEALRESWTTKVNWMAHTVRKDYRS

Row | inhibition [1] [%] | inhibition [2] [%] | inhibition [3] [%] | Ki [4] [nM] | inhibition [5] [%] | inhibition [6] [%] | solubility kinetic at 24 h [7] [µM] | Ki [8] [nM] | inhibition [9] [%] | inhibition at 10 µM (CYP2C9) [%] | inhibition [10] [%] | inhibition [11] [%] | inhibition at 10 µM (CYP1A2) [%] | Ki (PI3K p110 beta/p85 alpha) [nM] | inhibition [12] [%] | inhibition [13] [%] | inhibition [14] [%] | inhibition at 10 µM (CYP2D6) [%] | Structure (SMILES)
1 | < 25 | < 25 | < 25 | 3.4 | < 25 | < 25 | 100 (≈ 50.9 µg/mL) | 42.4 | < 25 | < 25 | < 25 | < 25 | < 25 | 285 | < 25 | < 25 | < 25 | < 25 | CS(=O)(=O)N1CCN(Cc2nc3c(N4CCOCC4)nc(-c4cnc(N)nc4)c(Cl)n3n2)CC1
2 | < 25 | < 25 | < 25 | 17.9 | < 25 | < 25 | 10 (≈ 4.75 µg/mL) | 40.6 | < 25 | < 25 | < 25 | < 25 | < 25 | 388 | < 25 | < 25 | < 25 | < 25 | CS(=O)(=O)N1CCN(Cc2cn3nc(-c4cnc(N)nc4)nc(N4CCOCC4)c3n2)CC1
3 | < 25 | < 25 | < 25 | 6.3 | < 25 | < 25 | 100 (≈ 47.5 µg/mL) |  | < 25 | < 25 | < 25 | < 25 | < 25 |  | < 25 | < 25 | < 25 | < 25 | CS(=O)(=O)N1CCN(Cc2nc3c(N4CCOCC4)nc(-c4cnc(N)nc4)cn3n2)CC1
4 | < 25 | < 25 | < 25 | 7.1 | < 25 | < 25 | 10 (≈ 4.74 µg/mL) | 49.1 | < 25 | < 25 | < 25 | < 25 | < 25 | 49.2 | < 25 | < 25 | < 25 | < 25 | CS(=O)(=O)N1CCN(Cc2cc3c(N4CCOCC4)nc(-c4cnc(N)nc4)cn3n2)CC1
